{"source": "ChEMBL document CHEMBL1137710", "about": "“Synthesis and in vitro antitumor activity of new quinoxaline derivatives” (2009)", "format_in_all_cases": "functional", "key": {"[1]": {"system": "SF-268", "assay": "Growth inhibition of human SF268 cells after 48 hrs by sulforhodamine B assay", "details": "SF-268, 48 h", "procedure,_shortened": "(§1)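 NCI 60-human-tumor-cell-line panel, with compounds tested over a 5-log dose range. Values are taken from dose-response curves as log10 molar concentrations: GI50 is 50% net growth inhibition, TGI is total growth inhibition, and LC50 is 50% net cell death.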"}, "[2]": {"system": "NCI-H522", "assay": "Growth inhibition of human NCI-H522 cells after 48 hrs by sulforhodamine B assay", "details": "NCI-H522, 48 h", "procedure,_shortened": "as §1"}, "[3]": {"system": "SF-539", "assay": "Growth inhibition of human SF539 cells after 48 hrs by sulforhodamine B assay", "details": "SF-539, 48 h", "procedure,_shortened": "as §1"}, "[4]": {"system": "OVCAR-4", "assay": "Growth inhibition of human OVCAR4 cells after 48 hrs by sulforhodamine B assay", "details": "OVCAR-4, 48 h", "procedure,_shortened": "as §1"}, "[5]": {"system": "NCI-H226", "assay": "Growth inhibition of human NCI-H226 cells after 48 hrs by sulforhodamine B assay", "details": "NCI-H226, 48 h", "procedure,_shortened": "as §1"}, "[6]": {"system": "SK-MEL-5", "assay": "Growth inhibition of human SK-MEL-5 cells after 48 hrs by sulforhodamine B assay", "details": "SK-MEL-5, 48 h", "procedure,_shortened": "as §1"}, "[7]": {"system": "NCI-H460", "assay": "Anticancer activity against human NCI-H460 cells assessed as cell growth at 100 uM after 48 hrs by sulforhodamine B assay", "details": "NCI-H460, 48 h, read-out: Activity"}, "[8]": {"system": "HOP-62", "assay": "Growth inhibition of human HOP62 cells after 48 hrs by sulforhodamine B assay", "details": "HOP-62, 48 h", "procedure,_shortened": "as §1"}, "[9]": {"system": "HL-60(TB)", "assay": "Growth inhibition of human HL-60(TB) cells after 48 hrs by sulforhodamine B assay", "details": "HL-60, 48 h", "procedure,_shortened": "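Tested only on compounds active in a three-line prescreen, in the NCI 60-human-tumour-cell-line panel over a 5-log dose range. Values come from dose–response curves as log10 molar GI50, the concentration inhibiting 50% net cell growth. Log10 TGI (total growth inhibition) and log10 LC50 (50% net cell death) were derived too. Mean graph midpoints include insensitive lines at the highest concentration tested.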"}, "[10]": {"system": "MOLT-4", "assay": "Growth inhibition of human MOLT4 cells after 48 hrs by sulforhodamine B assay", "details": "MOLT-4, 48 h", "procedure,_shortened": "as §1"}, "[11]": {"system": "UO-31", "assay": "Growth inhibition of human UO31 cells after 48 hrs by sulforhodamine B assay", "details": "UO-31, 48 h", "procedure,_shortened": "(§2)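 Run in the NCI 60-human-tumour-cell-line panel, tested over a 5-log dose range. Dose–response curves gave three values per cell line, each as a log10 molar concentration: GI50 (50% inhibition of net cell growth), TGI (total inhibition of net growth) and LC50 (50% net cell death). The mean graph midpoint is the arithmetic mean over all lines, with insensitive lines entered at the highest concentration tested.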"}, "[12]": {"system": "T47D", "assay": "Growth inhibition of human T47D cells after 48 hrs by sulforhodamine B assay", "procedure,_shortened": "as §2"}, "[13]": {"system": "SK-MEL-2", "assay": "Growth inhibition of human SK-MEL-2 cells after 48 hrs by sulforhodamine B assay", "details": "SK-MEL-2, 48 h", "procedure,_shortened": "as §1"}, "[14]": {"system": "MCF7", "assay": "Growth inhibition of human MCF7 cells after 48 hrs by sulforhodamine B assay", "details": "MCF7, 48 h", "procedure,_shortened": "as §1"}, "[15]": {"system": "Malme-3M", "assay": "Growth inhibition of human MALME-3M cells after 48 hrs by sulforhodamine B assay", "procedure,_shortened": "as §1"}, "[16]": {"system": "UACC-257", "assay": "Growth inhibition of human UACC257 cells after 48 hrs by sulforhodamine B assay", "details": "UACC-257, 48 h", "procedure,_shortened": "as §2"}, "[17]": {"system": "SN12C", "assay": "Growth inhibition of human SN12C cells after 48 hrs by sulforhodamine B assay", "procedure,_shortened": "as §2"}, "[18]": {"system": "CCRF-CEM", "assay": "Growth inhibition of human CCRF-CEM cells after 48 hrs by sulforhodamine B assay", "procedure,_shortened": "as §1"}, "[19]": {"system": "NCI-H322M", "assay": "Growth inhibition of human NCI-H322M cells after 48 hrs by sulforhodamine B assay", "procedure,_shortened": "as §1"}, "[20]": {"system": "OVCAR-3", "assay": "Growth inhibition of human OVCAR-3 cells after 48 hrs by sulforhodamine B assay", "details": "OVCAR-3, 48 h", "procedure,_shortened": "as §1"}, "[21]": {"system": "A498", "assay": "Growth inhibition of human A498 cells after 48 hrs by sulforhodamine B assay", "details": "A498, 48 h", "procedure,_shortened": "as §1"}, "[22]": {"system": "UACC-62", "assay": "Growth inhibition of human UACC62 cells after 48 hrs by sulforhodamine B assay", "details": "UACC-62, 48 h", "procedure,_shortened": "as §2"}, "[23]": {"system": "K562", "assay": "Growth inhibition of human K562 cells after 48 hrs by sulforhodamine B assay", "details": "K562, 48 h", "procedure,_shortened": "as §1"}, "[24]": {"system": "SK-MEL-28", "assay": "Growth inhibition of human SK-MEL-28 cells after 48 hrs by sulforhodamine B assay", "details": "SK-MEL-28, 48 h", "procedure,_shortened": "as §1"}, "[25]": {"system": "IGROV-1", "assay": "Growth inhibition of human IGROV1 cells after 48 hrs by sulforhodamine B assay", "details": "IGROV-1, 48 h", "procedure,_shortened": "as §1"}, "[26]": {"details": "read-out: pLC50 (the source's name) (converted)"}}}
{"smiles": "COc1ccc(Sc2nc3cc(N)cc(N)c3nc2-c2ccccc2)cc1", "values": [{"measurement": "GI50", "setting": "[1]", "result": "> 100", "unit": "µM"}, {"measurement": "LC50", "setting": "[1]", "result": "> 100", "unit": "µM"}, {"measurement": "TGI", "setting": "[1]; read-out: pTGI (converted)", "result": "> 100", "unit": "µM"}, {"measurement": "GI50", "setting": "[2]", "result": 3.24, "unit": "µM"}, {"measurement": "LC50", "setting": "[2]", "result": "> 100", "unit": "µM"}, {"measurement": "TGI", "setting": "[2]; read-out: pTGI (converted)", "result": "> 100", "unit": "µM"}, {"measurement": "GI50", "setting": "[3]", "result": 10, "unit": "µM"}, {"measurement": "LC50", "setting": "[3]", "result": "> 100", "unit": "µM"}, {"measurement": "TGI", "setting": "[3]; read-out: pTGI (converted)", "result": "> 100", "unit": "µM"}, {"measurement": "CC50", "setting": "[4]; [26]", "result": "> 100", "unit": "µM"}, {"measurement": "TGI", "setting": "[4]; read-out: pTGI (converted)", "result": "> 100", "unit": "µM"}, {"measurement": "LC50", "setting": "[5]", "result": "> 100", "unit": "µM"}, {"measurement": "TGI", "setting": "[5]; read-out: pTGI (converted)", "result": "> 100", "unit": "µM"}, {"measurement": "GI50", "setting": "[6]", "result": 24, "unit": "µM"}, {"measurement": "CC50", "setting": "[6]; [26]", "result": "> 100", "unit": "µM"}, {"measurement": "TGI", "setting": "[6]; read-out: pTGI (converted)", "result": "> 100", "unit": "µM"}, {"measurement": "growth at 100 µM", "setting": "[7]", "result": 0, "unit": "%"}, {"measurement": "GI50", "setting": "[8]", "result": "> 100", "unit": "µM"}, {"measurement": "LC50", "setting": "[8]", "result": "> 100", "unit": "µM"}, {"measurement": "TGI", "setting": "[8]; read-out: pTGI (converted)", "result": "> 100", "unit": "µM"}, {"measurement": "GI50", "setting": "[9]", "result": 4.27, "unit": "µM"}, {"measurement": "LC50", "setting": "[9]", "result": "> 100", "unit": "µM"}, {"measurement": "TGI", "setting": "[9]; read-out: pTGI (converted)", "result": "> 100", "unit": "µM"}, {"measurement": "GI50", "setting": "[10]", "result": 4.17, "unit": "µM"}, {"measurement": "LC50", "setting": "[10]", "result": "> 100", "unit": "µM"}, {"measurement": "TGI", "setting": "[10]; read-out: pTGI (converted)", "result": "> 100", "unit": "µM"}, {"measurement": "GI50", "setting": "[11]", "result": 4.17, "unit": "µM"}, {"measurement": "CC50", "setting": "[11]; [26]", "result": "> 100", "unit": "µM"}, {"measurement": "TGI", "setting": "[11]; read-out: pTGI (converted)", "result": "> 100", "unit": "µM"}, {"measurement": "GI50", "setting": "[12]", "result": "> 100", "unit": "µM"}, {"measurement": "CC50", "setting": "[12]; [26]", "result": "> 100", "unit": "µM"}, {"measurement": "TGI", "setting": "[12]; read-out: pTGI (converted)", "result": "> 100", "unit": "µM"}, {"measurement": "CC50", "setting": "[13]; [26]", "result": "> 100", "unit": "µM"}, {"measurement": "TGI", "setting": "[13]; read-out: pTGI (converted)", "result": "> 100", "unit": "µM"}, {"measurement": "GI50", "setting": "[14]", "result": 16.6, "unit": "µM"}, {"measurement": "CC50", "setting": "[14]; [26]", "result": "> 100", "unit": "µM"}, {"measurement": "TGI", "setting": "[14]; read-out: pTGI (converted)", "result": "> 100", "unit": "µM"}, {"measurement": "GI50", "setting": "[15]", "result": 33.1, "unit": "µM"}, {"measurement": "CC50", "setting": "[15]; [26]", "result": "> 100", "unit": "µM"}, {"measurement": "TGI", "setting": "[15]; read-out: pTGI (converted)", "result": 95.5, "unit": "µM"}, {"measurement": "GI50", "setting": "[16]", "result": 43.7, "unit": "µM"}, {"measurement": "CC50", "setting": "[16]; [26]", "result": "> 100", "unit": "µM"}, {"measurement": "TGI", "setting": "[16]; read-out: pTGI (converted)", "result": "> 100", "unit": "µM"}, {"measurement": "GI50", "setting": "[17]", "result": 6.03, "unit": "µM"}, {"measurement": "CC50", "setting": "[17]; [26]", "result": 87.1, "unit": "µM"}, {"measurement": "TGI", "setting": "[17]; read-out: pTGI (converted)", "result": 24, "unit": "µM"}, {"measurement": "GI50", "setting": "[18]", "result": 2290, "unit": "nM"}, {"measurement": "LC50", "setting": "[18]", "result": "> 100", "unit": "µM"}, {"measurement": "TGI", "setting": "[18]; read-out: pTGI (converted)", "result": 8.32, "unit": "µM"}, {"measurement": "GI50", "setting": "[19]", "result": 35.5, "unit": "µM"}, {"measurement": "LC50", "setting": "[19]", "result": "> 100", "unit": "µM"}, {"measurement": "TGI", "setting": "[19]; read-out: pTGI (converted)", "result": "> 100", "unit": "µM"}, {"measurement": "CC50", "setting": "[20]; [26]", "result": "> 100", "unit": "µM"}, {"measurement": "TGI", "setting": "[20]; read-out: pTGI (converted)", "result": "> 100", "unit": "µM"}, {"measurement": "GI50", "setting": "[21]", "result": 17.4, "unit": "µM"}, {"measurement": "CC50", "setting": "[21]; [26]", "result": 60.3, "unit": "µM"}, {"measurement": "TGI", "setting": "[21]; read-out: pTGI (converted)", "result": 32.4, "unit": "µM"}, {"measurement": "GI50", "setting": "[22]", "result": 38, "unit": "µM"}, {"measurement": "CC50", "setting": "[22]; [26]", "result": "> 100", "unit": "µM"}, {"measurement": "TGI", "setting": "[22]; read-out: pTGI (converted)", "result": "> 100", "unit": "µM"}, {"measurement": "GI50", "setting": "[23]", "result": 9.77, "unit": "µM"}, {"measurement": "LC50", "setting": "[23]", "result": "> 100", "unit": "µM"}, {"measurement": "TGI", "setting": "[23]; read-out: pTGI (converted)", "result": "> 100", "unit": "µM"}, {"measurement": "GI50", "setting": "[24]", "result": 24.5, "unit": "µM"}, {"measurement": "CC50", "setting": "[24]; [26]", "result": "> 100", "unit": "µM"}, {"measurement": "TGI", "setting": "[24]; read-out: pTGI (converted)", "result": "> 100", "unit": "µM"}, {"measurement": "CC50", "setting": "[25]; [26]", "result": "> 100", "unit": "µM"}, {"measurement": "TGI", "setting": "[25]; read-out: pTGI (converted)", "result": "> 100", "unit": "µM"}]}
